Measurements taken from ChEMBL document CHEMBL1221207, “Expanding the promiscuity of a natural-product glycosyltransferase by directed evolution” (Nat Chem Biol, 2007).

Tested on: T1, Oleandomycin glycosyltransferase (Streptomyces antibioticus), Q53685 [P67T,S132F,A242V]
T1 sequence (whole entry): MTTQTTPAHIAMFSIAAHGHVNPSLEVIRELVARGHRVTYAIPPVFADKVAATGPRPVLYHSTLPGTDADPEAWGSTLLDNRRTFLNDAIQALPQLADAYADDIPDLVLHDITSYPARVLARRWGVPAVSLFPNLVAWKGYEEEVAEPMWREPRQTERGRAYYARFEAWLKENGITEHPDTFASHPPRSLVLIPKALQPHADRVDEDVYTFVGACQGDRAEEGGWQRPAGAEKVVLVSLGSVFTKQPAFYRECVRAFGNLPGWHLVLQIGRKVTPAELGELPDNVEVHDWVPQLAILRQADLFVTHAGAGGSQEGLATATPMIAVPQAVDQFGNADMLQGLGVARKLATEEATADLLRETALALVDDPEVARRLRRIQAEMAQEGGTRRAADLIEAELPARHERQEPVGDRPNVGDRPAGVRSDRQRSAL
Experiment: Activity of Streptomyces antibioticus OleD P67T/S132F/A242V mutant assessed as conversion rate of compound to produce glucoside 3 using NDP sugar donor UDP-4-deoxy-glucose after 3 hrs by HPLC
In short: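 End-point donor-specificity assay with purified OleD enzyme. Percentage conversion was read after 3 h. Quenched reactions were run by reverse-phase C18 HPLC with a 10–90% CH3CN gradient in 0.1% formic acid/H2O over 20 min at 1 ml min–1, with detection at 254 nm. Products were identified by LC-MS, by comparison to standards where available, and by fluorescence.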

Cc1cc(=O)oc2cc(O)ccc12
Activity: 22%
